Calls of active or inactive are those of the source. No cut-off for these calls is given here.
Assays:
Rattus norvegicus [1] = assay: In vivo neurogenic activity in Sprague-Dawley rat neural progenitor cells at 4 mg/kg, ip qd pretreated for 28 days followed by BrdU addition at 2 hrs interval for twice on day 29 measured after 24 hrs by BrdU incorporation assay relative to control; format: functional
Procedure, shortened: (§1)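 Male SD rats aged 10 weeks, acclimatized 7 days (11 weeks old at start), dosed ip once daily for 28 days with compound in soybean oil containing 10% ethanol; vehicle group received 10% ethanol in oil. On day 29, BrdU in saline given twice at 100 mg/kg, 2 h apart. Rats sacrificed 24 h after the last BrdU. BrdU+ cells in SGZ-GCL counted by DAB immunostaining of 30 µm cryosections; n = 8; mean ± SEM.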

[2] = Cytotoxicity against human SH-SY5Y cells assessed as cell survival at 100 uM after 24 hrs by MTT assay relative to control; format: cell-based; details: read-out: Survival
Procedure, shortened: (§2)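 SH-SY5Y human neuroblastoma cells seeded at 5 × 10⁴ cells/mL, incubated 24 h at 37 °C, then exposed to compounds at final concentrations of […] for 24 h. MTT added for a further 4 h at 37 °C. Absorbance read at 570 nm and reported as percent viability. Five parallel samples per condition.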

[3] = Cytotoxicity against human SH-SY5Y cells assessed as cell survival at 500 uM after 24 hrs by MTT assay relative to control; format: cell-based; details: read-out: Survival; procedure, shortened: as §2
[4] = Cytotoxicity against human SH-SY5Y cells assessed as cell survival at 1000 uM after 24 hrs by MTT assay relative to control; format: cell-based; details: read-out: Survival; procedure, shortened: as §2
Rattus norvegicus [5] = assay: In vivo neurogenic activity in Sprague-Dawley rat neural progenitor cells at 2.2 mg/kg, ip qd pretreated for 28 days followed by BrdU addition at 2 hrs interval for twice on day 29 measured after 24 hrs by BrdU incorporation assay; format: functional, organism-based; procedure, shortened: as §1

Structure (SMILES) | Activity (Rattus norvegicus [1]) | viability at 24 h, 100 µM [2] | viability at 24 h, 500 µM [3] | viability at 24 h, 1000 µM [4] | Activity (Rattus norvegicus [5])
O=C(Nc1ccc(/C=C/c2ccc3c(c2)OCO3)cc1)C(F)(F)F | inactive | 75.2% | 53.4% | 41.5% | 
COc1ccc(C(=O)/C=C/c2ccc3c(c2)OCO3)c(O)c1 |  | 90.4% | 59.9% | 49.3% | 
CC(=O)Nc1ccc(/C=C/C(=O)c2ccc3c(c2)OCO3)cc1 |  | 6.71% | 2.78% | 4.69% | 
CC(=O)c1ccc(/C=C/c2ccc3c(c2)OCO3)cc1 |  | 70.3% | 63.5% | 53.9% | 
Oc1ccc(/C=C/c2cc(C(F)(F)F)cc(C(F)(F)F)c2)cc1 |  | -4.81% | -0.07% | -3.86% | 
C(#Cc1ccc2c(c1)OCO2)c1ccsc1 |  | 46.2% | 32.9% | 21% | 
Oc1ccc(/C=C/c2cc(F)cc(F)c2)cc1 |  | -13.6% | -11% | -7.78% | 
CC(=O)Oc1ccc(/C=C/c2cc(C)cc(C)c2)cc1 |  | 3.24% | 2.8% | 18.4% | 
COc1ccc(/C=C/c2ccc(O)cc2)cc1OC |  | 56.8% | 44.1% | 35.3% | 
COc1cc(/C=C/C(=O)c2ccc3c(c2)OCO3)ccc1O |  | 16.3% | 25.2% | 26.2% | 
CC(=O)Nc1ccc(C#Cc2ccc3c(c2)OCO3)cc1 | inactive | 63.2% | 51.3% | 35.2% | 
CCC(=O)Nc1ccc(/C=C/c2ccc3c(c2)OCO3)cc1 |  | 85.9% | 80.6% | 61.5% | Active
COc1ccc(/C=C/C(=O)c2ccc3c(c2)OCO3)cc1O |  | 44.7% | 22.2% | 17.1% | 
COc1ccc(/C=C/c2cccc(OC(F)(F)F)c2)cc1 |  | 40.2% | 40.5% | 38.7% | 
CCOc1ccc(C#Cc2ccc3c(c2)OCO3)cc1 | inactive | 56.5% | 41% | 38.1% | 
COc1cccc(/C=C/c2ccc(NC(C)=O)cc2)c1 |  | 44.5% | 26.1% | 11.9% | 
CN(C)c1ccc(/C=C/C(=O)c2ccc3c(c2)OCO3)cc1 |  | 49.8% | 40.2% | 23.7% | 
Cc1cc(C)cc(/C=C/c2ccc(O)cc2)c1 |  | 7.31% | 1.84% | 2.88% | 
Cc1ccc(C#Cc2ccc(OCc3ccccc3)cc2)cc1 |  | 94.2% | 72.5% | 68% | 

Structure (SMILES) | Activity (Rattus norvegicus [1]) | viability at 24 h, 100 µM [2] | viability at 24 h, 500 µM [3] | viability at 24 h, 1000 µM [4] | Activity (Rattus norvegicus [5])
COc1ccc(/C=C/c2ccc(N)c(F)c2)cc1 |  | 80% | 65.1% | 47.8% | 
COc1cc(/C=C/c2ccc(O)cc2)cc(OC)c1OC |  | 27.5% | 25.9% | 21.2% | 
Oc1ccc(/C=C/c2ccc3c(c2)OCCO3)cc1 |  | 2.8% | 2% | -0.08% | 
Nc1ccc(/C=C/c2cccc(OC(F)(F)F)c2)cc1 |  | 51.8% | 31.9% | 26.9% | 
COc1cc(/C=C/c2ccc3c(c2)OCO3)cc(OC)c1 |  | 74% | 60.9% | 45.7% | 
CC(=O)Nc1cccc(/C=C/c2ccc3c(c2)OCO3)c1 |  | 20.9% | 7.78% | 2.7% | 
CC(=O)c1ccc(/C=C/c2ccc(O)cc2)cc1 |  | 94.4% | 59.2% | 24.6% | 
C(=C\c1ccc2c(c1)OCO2)/c1ccc(OCc2ccccc2)cc1 |  | 67.3% | 72.7% | 80.6% | 
Nc1ccc(/C=C/c2ccc3c(c2)OCO3)cc1 |  | 47.6% | 39.1% | 32.2% | 
C(=C\c1ccc2c(c1)OCO2)/c1ccncc1 |  | 8.43% | 4.26% | 3.56% | 
COc1ccc(/C=C/c2ccc(NC(C)=O)c(F)c2)cc1 |  | 14.2% | 1.52% | 0.69% | 
COc1cc(/C=C/c2ccc(O)cc2)cc(OC)c1 [PTEROSTILBENE] | Active | -0.58% | 32.7% | 51.4% | 
COc1ccc(/C=C/c2cccc(C#N)c2)cc1 |  | 66.3% | 67% | 48.3% | 
Oc1ccc(/C=C/c2cccc(OC(F)(F)F)c2)cc1 |  | 77.1% | 55.4% | 5.06% | 
COc1cc(/C=C/c2ccc(NC(C)=O)cc2)cc(OC)c1 | Active | 54.5% | 48.5% | 45.2% | 
CCCC(=O)Nc1ccc(/C=C/c2ccc3c(c2)OCO3)cc1 | Active | 58.8% | 40.7% | 33.3% | 
CCCCCOc1ccc(C#Cc2ccc3c(c2)OCO3)cc1 |  | 69.8% | 22.9% | 15.3% | 
COc1cc(/C=C/C(=O)c2ccc(O)cc2)cc(OC)c1 |  | 5.64% | 3.53% | 2.57% | 
COc1ccc(/C=C/c2ccc(N)cc2)cc1OC |  | 53.7% | 51.7% | 50.4% | 

Structure (SMILES) | Activity (Rattus norvegicus [1]) | viability at 24 h, 100 µM [2] | viability at 24 h, 500 µM [3] | viability at 24 h, 1000 µM [4] | Activity (Rattus norvegicus [5])
COc1ccc(C#Cc2cc(C)cc(C)c2)cc1 |  | 54.2% | 24.3% | 22.1% | 
COc1ccc(/C=C/c2ccc(Cl)cc2)cc1OC |  | 57.3% | 51.6% | 56.4% | 
COc1ccc(C#Cc2cc(C(F)(F)F)cc(C(F)(F)F)c2)cc1 |  | 28.6% | 20.9% | 18.3% | 
CC(=O)Nc1ccc(/C=C/c2ccc3c(c2)OCO3)cc1F | Active | 86.7% | 82% | 75.1% | 
CC(=O)N(C)c1ccc(/C=C/c2ccc3c(c2)OCO3)cc1 | inactive | 50.4% | 15.8% | 5.89% | 
N#Cc1ccc(/C=C/c2ccc3c(c2)OCO3)cc1 | Active | 110% | 43.7% | 36.1% | 
COc1ccccc1/C=C/c1ccc2c(c1)OCO2 |  | 36.1% | 33.6% | 23.6% | 
O=C(Nc1ccc(/C=C/c2ccc3c(c2)OCO3)cc1)c1cccs1 | Active | 62.5% | 54.4% | 49.1% | 
COc1ccc(C(=O)/C=C/c2ccc(O)c(OC)c2)cc1 |  | 13.3% | 39.8% | 165% | 
C(#Cc1cccs1)c1ccc2c(c1)OCO2 |  | 43.9% | 27.5% | 17.7% | 
CCCCCc1ccc(C#Cc2ccc(OCc3ccccc3)cc2)cc1 |  | 62.6% | 51.3% | 49% | 
COc1cccc(/C=C/c2ccc3c(c2)OCO3)c1 |  | 72.5% | 52.7% | 32% | 
COc1ccc2c(c1)OC(c1ccc3c(c1)OCO3)CC2=O (centres undefined) |  | 73.2% | 44.8% | 27.3% | 
N#Cc1cccc(/C=C/c2ccc(O)cc2)c1 |  | 20.9% | 16.9% | 14.9% | 
CN(C)c1ccc(/C=C/c2ccc3c(c2)OCO3)cc1 | Active | 83.3% | 51.2% | 52.6% | 
Cc1ccc(C#Cc2ccc3c(c2)OCO3)cc1 |  | 51.9% | 24.8% | 23.7% | 
COc1ccc(C#Cc2ccc(OC)c(OC)c2)cc1 |  | 94.1% | 78.9% | 65.5% | 
Oc1ccc(/C=C/c2ccc(Cl)cc2)cc1O |  | 107% | 69.2% | 38.5% | 
COc1ccc(/C=C/c2ccc3c(c2)OCO3)cc1 | Active | 76.1% | 69.6% | 62.8% | 

Source: ChEMBL document CHEMBL4138103, “Discovery of efficient stimulators for adult hippocampal neurogenesis based on scaffolds in dragon's blood” (Eur J Med Chem, 2017)
